According to ChEMBL document CHEMBL2424622, “Development of amino-pyrimidine inhibitors of c-Jun N-terminal kinase (JNK): kinase profiling guided optimization of a 1,2,3-benzotriazole lead” (Bioorg Med Chem Lett, 2013):

Key:
[1] = molecular target: T1, Tyrosine-protein kinase Tec (Homo sapiens) (UniProt P42680); assay: Competitive binding affinity to TEC (unknown origin) at 10 uM in presence of ATP relative to control
T1 sequence (whole entry): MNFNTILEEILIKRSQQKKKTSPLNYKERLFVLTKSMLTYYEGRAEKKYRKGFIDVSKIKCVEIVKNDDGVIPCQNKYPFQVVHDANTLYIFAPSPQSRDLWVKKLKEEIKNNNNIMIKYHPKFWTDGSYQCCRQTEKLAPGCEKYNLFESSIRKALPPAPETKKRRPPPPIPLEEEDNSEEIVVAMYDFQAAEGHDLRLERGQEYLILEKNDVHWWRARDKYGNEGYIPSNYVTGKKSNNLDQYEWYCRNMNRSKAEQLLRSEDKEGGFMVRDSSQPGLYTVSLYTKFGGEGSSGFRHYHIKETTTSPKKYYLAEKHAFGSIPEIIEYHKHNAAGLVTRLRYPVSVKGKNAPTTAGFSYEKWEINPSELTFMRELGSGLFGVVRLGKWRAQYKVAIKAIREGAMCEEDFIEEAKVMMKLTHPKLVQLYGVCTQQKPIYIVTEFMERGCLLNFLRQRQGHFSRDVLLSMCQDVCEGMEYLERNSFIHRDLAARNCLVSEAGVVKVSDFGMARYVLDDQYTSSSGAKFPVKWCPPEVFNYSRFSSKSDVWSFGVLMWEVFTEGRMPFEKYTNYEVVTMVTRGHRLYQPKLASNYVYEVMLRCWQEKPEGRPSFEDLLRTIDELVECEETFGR

[2] = molecular target: Cyclin-dependent kinase 17 (Homo sapiens) (UniProt Q00537); assay: Competitive binding affinity to PCTK2 (unknown origin) at 10 uM in presence of ATP relative to control
[3] = molecular target: Atypical kinase COQ8A, mitochondrial (Homo sapiens, UniProt Q8NI60); assay: Competitive binding affinity to ADCK3 (unknown origin) at 10 uM in presence of ATP relative to control
Procedure, shortened: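 In vitro ATP-site competition binding assay across a diverse panel of 128 kinases, with each compound tested at a single concentration. Kinase binding is expressed relative to control.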

[4] = molecular target: Mitogen-activated protein kinase 4 (Homo sapiens, UniProt P31152); assay: Competitive binding affinity to ERK4 (unknown origin) at 10 uM in presence of ATP relative to control
[5] = molecular target: Mitogen-activated protein kinase kinase kinase kinase 4 (Homo sapiens) (UniProt O95819); assay: Competitive binding affinity to MAP4K4 (unknown origin) at 10 uM in presence of ATP relative to control
[6] = molecular target: T2, Casein kinase I isoform alpha-like (Homo sapiens) (UniProt Q8N752); assay: Competitive binding affinity to CSNK1A1L (unknown origin) at 10 uM in presence of ATP relative to control
T2 sequence (whole entry): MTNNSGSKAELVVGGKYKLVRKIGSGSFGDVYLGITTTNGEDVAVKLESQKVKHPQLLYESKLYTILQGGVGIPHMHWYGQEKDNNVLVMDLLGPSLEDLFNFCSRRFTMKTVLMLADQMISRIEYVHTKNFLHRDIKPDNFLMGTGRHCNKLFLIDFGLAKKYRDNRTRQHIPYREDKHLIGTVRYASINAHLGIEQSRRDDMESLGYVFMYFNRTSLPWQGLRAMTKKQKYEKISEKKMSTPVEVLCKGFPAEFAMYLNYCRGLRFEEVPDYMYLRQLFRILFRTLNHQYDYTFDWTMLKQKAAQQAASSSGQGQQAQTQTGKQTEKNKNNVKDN

[7] = molecular target: T3, Myosin light chain kinase family member 4 (Homo sapiens) (UniProt Q86YV6); assay: Competitive binding affinity to SgK085 (unknown origin) at 10 uM in presence of ATP relative to control
T3 sequence (whole entry): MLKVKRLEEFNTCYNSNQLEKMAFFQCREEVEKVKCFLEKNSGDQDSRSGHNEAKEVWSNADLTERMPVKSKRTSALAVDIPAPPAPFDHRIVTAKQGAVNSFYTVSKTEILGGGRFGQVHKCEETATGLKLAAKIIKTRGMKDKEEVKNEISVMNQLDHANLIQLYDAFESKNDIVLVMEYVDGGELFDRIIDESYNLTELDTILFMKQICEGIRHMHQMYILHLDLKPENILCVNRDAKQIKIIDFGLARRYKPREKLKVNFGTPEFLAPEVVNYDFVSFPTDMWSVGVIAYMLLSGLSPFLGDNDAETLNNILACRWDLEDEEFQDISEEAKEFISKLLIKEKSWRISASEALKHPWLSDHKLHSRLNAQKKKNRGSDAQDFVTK

[8] = molecular target: T4, cGMP-dependent protein kinase 2 (Homo sapiens) (UniProt Q13237); assay: Competitive binding affinity to PRKG2 (unknown origin) at 10 uM in presence of ATP relative to control
T4 sequence (whole entry): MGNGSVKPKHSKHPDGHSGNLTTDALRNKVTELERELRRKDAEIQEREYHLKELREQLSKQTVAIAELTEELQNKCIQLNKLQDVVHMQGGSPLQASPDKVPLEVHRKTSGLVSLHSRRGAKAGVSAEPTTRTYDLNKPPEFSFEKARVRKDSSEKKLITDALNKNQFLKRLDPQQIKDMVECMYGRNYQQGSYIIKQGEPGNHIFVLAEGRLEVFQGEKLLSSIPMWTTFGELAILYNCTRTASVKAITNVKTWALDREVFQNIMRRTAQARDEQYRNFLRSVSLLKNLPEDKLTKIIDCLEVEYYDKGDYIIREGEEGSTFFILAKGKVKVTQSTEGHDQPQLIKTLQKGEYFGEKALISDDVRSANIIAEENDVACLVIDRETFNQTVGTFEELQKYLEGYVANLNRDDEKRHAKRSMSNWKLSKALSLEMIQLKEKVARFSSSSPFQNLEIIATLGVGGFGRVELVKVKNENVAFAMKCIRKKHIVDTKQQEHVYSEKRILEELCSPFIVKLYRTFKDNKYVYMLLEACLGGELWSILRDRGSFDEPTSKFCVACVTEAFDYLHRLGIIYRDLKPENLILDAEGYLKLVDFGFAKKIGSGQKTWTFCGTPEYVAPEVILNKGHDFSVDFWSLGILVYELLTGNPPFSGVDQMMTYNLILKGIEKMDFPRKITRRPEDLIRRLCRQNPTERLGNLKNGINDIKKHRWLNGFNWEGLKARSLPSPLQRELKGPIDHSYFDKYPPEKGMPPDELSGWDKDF

Chain of Atypical kinase COQ8A, mitochondrial (Q8NI60 163-647 limits assumed): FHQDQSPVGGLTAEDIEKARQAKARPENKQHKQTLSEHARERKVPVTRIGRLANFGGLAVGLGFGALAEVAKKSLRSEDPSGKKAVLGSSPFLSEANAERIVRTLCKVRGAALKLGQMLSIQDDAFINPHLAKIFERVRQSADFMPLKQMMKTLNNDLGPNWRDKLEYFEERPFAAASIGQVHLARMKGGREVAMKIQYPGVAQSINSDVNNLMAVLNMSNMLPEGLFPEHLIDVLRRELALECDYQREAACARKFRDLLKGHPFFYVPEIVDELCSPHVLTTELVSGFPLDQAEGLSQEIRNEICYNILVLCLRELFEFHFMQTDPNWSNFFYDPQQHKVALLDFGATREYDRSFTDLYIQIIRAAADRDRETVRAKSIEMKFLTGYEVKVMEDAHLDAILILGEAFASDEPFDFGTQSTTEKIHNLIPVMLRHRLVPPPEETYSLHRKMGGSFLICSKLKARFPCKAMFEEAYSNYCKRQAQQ
Chain of Mitogen-activated protein kinase kinase kinase kinase 4 (Homo sapiens) (O95819 2-1239 limits assumed): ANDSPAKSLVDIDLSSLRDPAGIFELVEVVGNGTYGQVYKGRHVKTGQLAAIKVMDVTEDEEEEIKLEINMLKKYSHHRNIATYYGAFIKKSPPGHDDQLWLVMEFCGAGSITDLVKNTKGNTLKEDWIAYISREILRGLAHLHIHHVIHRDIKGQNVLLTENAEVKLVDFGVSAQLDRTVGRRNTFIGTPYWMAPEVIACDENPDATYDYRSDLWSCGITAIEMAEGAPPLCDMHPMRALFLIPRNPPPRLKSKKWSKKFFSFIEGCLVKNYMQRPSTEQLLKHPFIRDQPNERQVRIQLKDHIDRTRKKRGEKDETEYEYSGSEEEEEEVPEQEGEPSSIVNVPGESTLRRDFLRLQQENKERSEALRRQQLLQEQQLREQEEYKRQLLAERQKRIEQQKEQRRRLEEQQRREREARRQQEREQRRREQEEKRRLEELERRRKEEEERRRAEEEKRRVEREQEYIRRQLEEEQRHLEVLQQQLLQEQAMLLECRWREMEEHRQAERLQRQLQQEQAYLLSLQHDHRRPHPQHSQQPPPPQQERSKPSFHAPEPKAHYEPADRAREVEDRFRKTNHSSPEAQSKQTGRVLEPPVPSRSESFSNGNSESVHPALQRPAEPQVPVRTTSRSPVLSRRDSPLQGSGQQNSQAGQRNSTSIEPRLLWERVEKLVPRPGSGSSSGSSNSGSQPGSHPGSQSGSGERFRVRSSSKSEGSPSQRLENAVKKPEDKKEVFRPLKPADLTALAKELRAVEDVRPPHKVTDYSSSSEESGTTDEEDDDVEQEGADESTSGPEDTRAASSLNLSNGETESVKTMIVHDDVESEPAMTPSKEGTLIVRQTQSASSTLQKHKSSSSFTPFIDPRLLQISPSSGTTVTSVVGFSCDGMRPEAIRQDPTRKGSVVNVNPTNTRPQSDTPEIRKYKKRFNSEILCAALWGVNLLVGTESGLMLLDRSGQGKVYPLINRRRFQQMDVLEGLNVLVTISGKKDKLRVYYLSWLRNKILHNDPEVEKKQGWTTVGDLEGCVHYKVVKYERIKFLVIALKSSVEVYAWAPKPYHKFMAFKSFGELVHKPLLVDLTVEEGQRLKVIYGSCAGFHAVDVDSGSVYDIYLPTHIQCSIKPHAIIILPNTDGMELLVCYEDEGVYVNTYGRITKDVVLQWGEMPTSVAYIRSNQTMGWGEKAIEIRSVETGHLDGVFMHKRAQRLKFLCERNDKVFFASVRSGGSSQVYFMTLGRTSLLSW
Chain of Mitogen-activated protein kinase 4 (P31152 whole entry): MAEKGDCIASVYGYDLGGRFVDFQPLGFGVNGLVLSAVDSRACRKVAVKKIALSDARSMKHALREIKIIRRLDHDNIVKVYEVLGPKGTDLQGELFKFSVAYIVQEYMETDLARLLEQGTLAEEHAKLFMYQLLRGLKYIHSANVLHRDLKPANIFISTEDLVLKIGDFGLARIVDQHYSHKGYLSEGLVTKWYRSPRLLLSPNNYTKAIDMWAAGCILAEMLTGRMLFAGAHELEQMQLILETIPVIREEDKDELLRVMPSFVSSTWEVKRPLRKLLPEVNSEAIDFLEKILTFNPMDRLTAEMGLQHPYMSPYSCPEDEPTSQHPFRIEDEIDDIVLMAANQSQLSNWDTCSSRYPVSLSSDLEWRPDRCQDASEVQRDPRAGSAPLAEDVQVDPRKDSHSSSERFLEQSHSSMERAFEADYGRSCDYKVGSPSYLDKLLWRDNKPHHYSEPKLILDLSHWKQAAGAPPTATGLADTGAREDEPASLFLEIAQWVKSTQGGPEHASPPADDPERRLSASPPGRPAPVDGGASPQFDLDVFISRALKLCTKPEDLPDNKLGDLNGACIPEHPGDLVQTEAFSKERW
Chain of Cyclin-dependent kinase 17 (Homo sapiens) (Q00537 whole entry, looked up): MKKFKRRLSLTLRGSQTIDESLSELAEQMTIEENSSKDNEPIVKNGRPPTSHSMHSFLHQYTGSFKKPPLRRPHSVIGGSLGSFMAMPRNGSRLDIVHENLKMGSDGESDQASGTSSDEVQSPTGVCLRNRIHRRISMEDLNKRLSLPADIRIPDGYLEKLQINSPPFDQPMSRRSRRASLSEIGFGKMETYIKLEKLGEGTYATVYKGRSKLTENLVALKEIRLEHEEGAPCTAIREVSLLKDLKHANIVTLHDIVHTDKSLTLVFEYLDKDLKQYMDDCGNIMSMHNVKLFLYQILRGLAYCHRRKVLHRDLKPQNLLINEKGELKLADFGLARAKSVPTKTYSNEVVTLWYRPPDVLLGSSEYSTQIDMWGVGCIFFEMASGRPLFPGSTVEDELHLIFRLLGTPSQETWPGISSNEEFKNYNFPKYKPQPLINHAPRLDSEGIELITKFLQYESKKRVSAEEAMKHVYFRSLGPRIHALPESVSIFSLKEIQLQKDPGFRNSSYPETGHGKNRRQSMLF

| SMILES | inhibition [1] [%] | inhibition [2] [%] | inhibition [3] [%] | inhibition [4] [%] | inhibition [5] [%] | inhibition [6] [%] | inhibition [7] [%] | inhibition [8] [%] |
| --- | --- | --- | --- | --- | --- | --- | --- | --- |
| O[C@H]1CC[C@H](Nc2nccc(-n3nnc4ccccc43)n2)CC1 | < 50 | 88 | 92 | 100 | < 50 | 100 | 97 | < 50 |
| CS(=O)(=O)CCCOc1cccc2c1ccn2-c1ccnc(N[C@H]2CC[C@H](C(=O)N3CCC(O)CC3)CC2)n1 |  |  | > 85 | > 85 |  |  | > 85 |  |
| O[C@H]1CC[C@H](Nc2nccc(-n3ncc4ccccc43)n2)CC1 | < 50 | 78 | 89 | 99 | 64 | 91 | 96 | < 50 |
| O[C@H]1CC[C@H](Nc2nccc(-c3n[nH]c4ccccc34)n2)CC1 |  |  | 79 |  | 95 | 100 |  | < 50 |
| O[C@H]1CC[C@H](Nc2nccc(-n3ccc4ccccc43)n2)CC1 | < 50 | 73 | 80 | 63 | < 50 | 74 | 98 | < 50 |
